In ChEMBL document CHEMBL1152988, “Mutated response regulator graR is responsible for phenotypic conversion of Staphylococcus aureus from heterogeneous vancomycin-intermediate resistance to vancomycin-intermediate resistance” (2008):
≈ marks a conversion by molar mass, not a printed value.

Key:
Staphylococcus aureus [1] = assay: Antibacterial activity against heterogeneous vancomycin-intermediate Staphylococcus aureus Mu3 harboring intact graR gene after 24 hrs by agar dilution method; format: functional; details: Mu3, 24 h
Procedure, shortened: (§1)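 Host carries shuttle vector pYT3, either empty or carrying PCR-cloned graR (SA0614) from N315 (intact) or Mu50 (N197S mutant), introduced by electroporation and sequence-verified. MICs were determined by agar dilution per CLSI, with vancomycin MIC in BHI agar. Glycopeptides and daptomycin were tested at 1-mg/liter linear steps, oxacillin by twofold dilutions. Plates were read at 24 h and 48 h.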

Staphylococcus aureus [2] = assay: Antibacterial activity against heterogeneous vancomycin-intermediate Staphylococcus aureus Mu3 harboring shuttle vector pYT3 after 24 hrs by agar dilution method; format: functional; details: Mu3, 24 h; procedure, shortened: as §1
Staphylococcus aureus [3] = assay: Antibacterial activity against mutated graR gene knockout vancomycin-susceptible Staphylococcus aureus N315 after 24 hrs by agar dilution method; format: functional; details: N315, 24 h
Procedure, shortened: (§2)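 Agar dilution MICs per CLSI, with vancomycin MIC in BHI agar. Vancomycin, teicoplanin and daptomycin were tested at linear 1-mg/liter concentration steps; oxacillin was tested by twofold dilutions. Plates were read at 24 h and again at 48 h so a slow-growing resistant subpopulation would not be missed. graSR-null mutants were made by allelic exchange, replacing graSR with a cat cassette.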

Staphylococcus aureus [4] = assay: Antibacterial activity against vancomycin-susceptible Staphylococcus aureus N315 harboring mutated graR gene after 24 hrs by agar dilution method; format: functional; details: N315, 24 h; procedure, shortened: as §1
Staphylococcus aureus [5] = assay: Antibacterial activity against mutated graSR gene knockout vancomycin-susceptible Staphylococcus aureus N315 after 48 hrs by agar dilution method; format: functional; details: N315, 48 h; procedure, shortened: as §2
Staphylococcus aureus [6] = assay: Antibacterial activity against vancomycin-susceptible Staphylococcus aureus N315 after 24 hrs by agar dilution method; format: functional; details: N315, 24 h; procedure, shortened: as §2
Staphylococcus aureus [7] = assay: Antibacterial activity against vancomycin-intermediate Staphylococcus aureus Mu50 after 48 hrs by agar dilution method; format: functional; details: Mu50, 48 h; procedure, shortened: as §2
Staphylococcus aureus [8] = assay: Antibacterial activity against mutated graR gene knockout heterogeneous vancomycin-intermediate Staphylococcus aureus Mu3 after 24 hrs by agar dilution method; format: functional; details: Mu3, 24 h; procedure, shortened: as §2
Staphylococcus aureus [9] = assay: Antibacterial activity against graSR gene knockout heterogeneous vancomycin-intermediate Staphylococcus aureus Mu3 after 48 hrs by agar dilution method; format: functional; details: Mu3, 48 h; procedure, shortened: as §2
Staphylococcus aureus [10] = assay: Antibacterial activity against vancomycin-susceptible Staphylococcus aureus N315 harboring intact graR gene after 48 hrs by agar dilution method; format: functional; details: N315, 48 h; procedure, shortened: as §1
Staphylococcus aureus [11] = assay: Antibacterial activity against vancomycin-susceptible Staphylococcus aureus N315 after 48 hrs by agar dilution method; format: functional; details: N315, 48 h; procedure, shortened: as §2
Staphylococcus aureus [12] = assay: Antibacterial activity against vancomycin-susceptible Staphylococcus aureus N315 harboring shuttle vector pYT3 after 24 hrs by agar dilution method; format: functional; details: N315, 24 h; procedure, shortened: as §1
Staphylococcus aureus [13] = assay: Antibacterial activity against vancomycin-susceptible Staphylococcus aureus N315 harboring mutated graR gene after 48 hrs by agar dilution method; format: functional; details: N315, 48 h; procedure, shortened: as §1
Staphylococcus aureus [14] = assay: Antibacterial activity against heterogeneous vancomycin-intermediate Staphylococcus aureus Mu3 harboring mutated graR gene after 48 hrs by agar dilution method; format: functional; details: Mu3, 48 h; procedure, shortened: as §1
Staphylococcus aureus [15] = assay: Antibacterial activity against graSR gene knockout vancomycin-susceptible Staphylococcus aureus N315 after 48 hrs by agar dilution method; format: functional; details: N315, 48 h; procedure, shortened: as §2
Staphylococcus aureus [16] = assay: Antibacterial activity against graSR gene knockout heterogeneous vancomycin-intermediate Staphylococcus aureus Mu3 after 24 hrs by agar dilution method; format: functional; details: Mu3, 24 h; procedure, shortened: as §2
Staphylococcus aureus [17] = assay: Antibacterial activity against vancomycin-intermediate Staphylococcus aureus Mu50 after 24 hrs by agar dilution method; format: functional; details: Mu50, 24 h; procedure, shortened: as §2
Staphylococcus aureus [18] = assay: Antibacterial activity against mutated graSR gene knockout vancomycin-susceptible Staphylococcus aureus N315 after 24 hrs by agar dilution method; format: functional; details: N315, 24 h; procedure, shortened: as §2
Staphylococcus aureus [19] = assay: Antibacterial activity against vancomycin-susceptible Staphylococcus aureus N315 harboring shuttle vector pYT3 after 48 hrs by agar dilution method; format: functional; details: N315, 48 h; procedure, shortened: as §1
Staphylococcus aureus [20] = assay: Antibacterial activity against heterogeneous vancomycin-intermediate Staphylococcus aureus Mu3 after 48 hrs by agar dilution method; format: functional; details: Mu3, 48 h; procedure, shortened: as §2
Staphylococcus aureus [21] = assay: Antibacterial activity against mutated graR gene knockout heterogeneous vancomycin-intermediate Staphylococcus aureus Mu3 after 48 hrs by agar dilution method; format: functional; details: Mu3, 48 h; procedure, shortened: as §2
Staphylococcus aureus [22] = assay: Antibacterial activity against graSR gene knockout vancomycin-susceptible Staphylococcus aureus N315 after 24 hrs by agar dilution method; format: functional; details: N315, 24 h; procedure, shortened: as §2
Staphylococcus aureus [23] = assay: Antibacterial activity against vancomycin-susceptible Staphylococcus aureus N315 harboring intact graR gene after 24 hrs by agar dilution method; format: functional; details: N315, 24 h; procedure, shortened: as §1
Staphylococcus aureus [24] = assay: Antibacterial activity against heterogeneous vancomycin-intermediate Staphylococcus aureus Mu3 after 24 hrs by agar dilution method; format: functional; details: Mu3, 24 h; procedure, shortened: as §2
Staphylococcus aureus [25] = assay: Antibacterial activity against heterogeneous vancomycin-intermediate Staphylococcus aureus Mu3 harboring intact graR gene after 48 hrs by agar dilution method; format: functional; details: Mu3, 48 h; procedure, shortened: as §1
Staphylococcus aureus [26] = assay: Antibacterial activity against mutated graR gene knockout vancomycin-susceptible Staphylococcus aureus N315 after 48 hrs by agar dilution method; format: functional; details: N315, 48 h; procedure, shortened: as §2
Staphylococcus aureus [27] = assay: Antibacterial activity against heterogeneous vancomycin-intermediate Staphylococcus aureus Mu3 harboring mutated graR gene after 24 hrs by agar dilution method; format: functional; details: Mu3, 24 h; procedure, shortened: as §1
Staphylococcus aureus [28] = assay: Antibacterial activity against heterogeneous vancomycin-intermediate Staphylococcus aureus Mu3 harboring shuttle vector pYT3 after 48 hrs by agar dilution method; format: functional; details: Mu3, 48 h; procedure, shortened: as §1
Staphylococcus aureus [29] = assay: Antibacterial activity against vancomycin-susceptible Staphylococcus aureus N315 harboring complement system vraSR by agar dilution method

SMILES | MIC (Staphylococcus aureus [1]) [µg/mL] | MIC (Staphylococcus aureus [2]) [µg/mL] | MIC (Staphylococcus aureus [3]) [µg/mL] | MIC (Staphylococcus aureus [4]) [µg/mL] | MIC (Staphylococcus aureus [5]) [µg/mL] | MIC (Staphylococcus aureus [6]) [µg/mL] | MIC (Staphylococcus aureus [7]) [µg/mL] | MIC (Staphylococcus aureus [8]) [µg/mL] | MIC (Staphylococcus aureus [9]) [µg/mL] | MIC (Staphylococcus aureus [10]) [µg/mL] | MIC (Staphylococcus aureus [11]) [µg/mL] | MIC (Staphylococcus aureus [12]) [µg/mL] | MIC (Staphylococcus aureus [13]) [µg/mL] | MIC (Staphylococcus aureus [14]) [µg/mL] | MIC (Staphylococcus aureus [15]) [µg/mL] | MIC (Staphylococcus aureus [16]) [µg/mL] | MIC (Staphylococcus aureus [17]) [µg/mL] | MIC (Staphylococcus aureus [18]) [µg/mL] | MIC (Staphylococcus aureus [19]) [µg/mL] | MIC (Staphylococcus aureus [20]) [µg/mL] | further results
CCCCCCCCCC(=O)N[C@@H](Cc1c[nH]c2ccccc12)C(=O)N[C@H](CC(N)=O)C(=O)N[C@@H](CC(=O)O)C(=O)N[C@@H]1C(=O)NCC(=O)N[C@@H](CCCN)C(=O)N[C@@H](CC(=O)O)C(=O)N[C@H](C)C(=O)N[C@@H](CC(=O)O)C(=O)NCC(=O)N[C@H](CO)C(=O)N[C@@H]([C@H](C)CC(=O)O)C(=O)N[C@@H](CC(=O)c2ccccc2N)C(=O)O[C@@H]1C | 3 (≈ 1.85 µM) | 1 (≈ 0.617 µM) | 1 (≈ 0.617 µM) | 1 (≈ 0.617 µM) | 1 (≈ 0.617 µM) | 0.5 (≈ 0.309 µM) | 3 (≈ 1.85 µM) | 3 (≈ 1.85 µM) | 0.5 (≈ 0.309 µM) | 0.5 (≈ 0.309 µM) | 0.5 (≈ 0.309 µM) | 0.5 (≈ 0.309 µM) | 1 (≈ 0.617 µM) | 3 (≈ 1.85 µM) | 0.5 (≈ 0.309 µM) | 0.5 (≈ 0.309 µM) | 3 (≈ 1.85 µM) | 1 (≈ 0.617 µM) | 0.5 (≈ 0.309 µM) | 1 (≈ 0.617 µM) | MIC (Staphylococcus aureus [21]): 3 µg/mL (≈ 1.85 µM); MIC (Staphylococcus aureus [22]): 0.5 µg/mL (≈ 0.309 µM); MIC (Staphylococcus aureus [23]): 0.5 µg/mL (≈ 0.309 µM); MIC (Staphylococcus aureus [24]): 1 µg/mL (≈ 0.617 µM); MIC (Staphylococcus aureus [25]): 3 µg/mL (≈ 1.85 µM); MIC (Staphylococcus aureus [26]): 1 µg/mL (≈ 0.617 µM); MIC (Staphylococcus aureus [27]): 3 µg/mL (≈ 1.85 µM); MIC (Staphylococcus aureus [28]): 2 µg/mL (≈ 1.23 µM)
Cc1onc(-c2ccccc2)c1C(=O)N[C@@H]1C(=O)N2[C@@H]1SC(C)(C)[C@@H]2C(=O)O [OXACILLIN] | 1020 (≈ 2550 µM) | 1020 (≈ 2550 µM) | 2 (≈ 4.98 µM) | 0.25 (≈ 0.623 µM) | 0.5 (≈ 1.25 µM) | 2 (≈ 4.98 µM) | 512 (≈ 1280 µM) | 1020 (≈ 2550 µM) | 1020 (≈ 2550 µM) | 1 (≈ 2.49 µM) | 8 (≈ 19.9 µM) | 4 (≈ 9.96 µM) | 0.25 (≈ 0.623 µM) | 1020 (≈ 2550 µM) | 16 (≈ 39.9 µM) | 1020 (≈ 2550 µM) | 512 (≈ 1280 µM) | 0.5 (≈ 1.25 µM) | 4 (≈ 9.96 µM) | > 1020 | MIC (Staphylococcus aureus [21]): 1020 µg/mL (≈ 2550 µM); MIC (Staphylococcus aureus [22]): 4 µg/mL (≈ 9.96 µM); MIC (Staphylococcus aureus [23]): 0.5 µg/mL (≈ 1.25 µM); MIC (Staphylococcus aureus [24]): 1020 µg/mL (≈ 2550 µM); MIC (Staphylococcus aureus [25]): 1020 µg/mL (≈ 2550 µM); MIC (Staphylococcus aureus [26]): 4 µg/mL (≈ 9.96 µM); MIC (Staphylococcus aureus [27]): 1020 µg/mL (≈ 2550 µM); MIC (Staphylococcus aureus [28]): > 1020 µg/mL
CN[C@H](CC(C)C)C(=O)N[C@H]1C(=O)N[C@@H](CC(N)=O)C(=O)N[C@H]2C(=O)N[C@H]3C(=O)N[C@H](C(=O)N[C@H](C(=O)O)c4cc(O)cc(O)c4-c4cc3ccc4O)[C@H](O)c3ccc(c(Cl)c3)Oc3cc2cc(c3O[C@@H]2O[C@H](CO)[C@@H](O)[C@H](O)[C@H]2O[C@H]2C[C@](C)(N)[C@H](O)[C@H](C)O2)Oc2ccc(cc2Cl)[C@H]1O [VANCOMYCIN] |  |  |  |  |  |  | 8 (≈ 5.52 µM) | 3 (≈ 2.07 µM) |  |  |  |  |  |  |  |  |  |  |  |  | MIC (Staphylococcus aureus [29]): ≥ 4 µg/mL
